ChEMBL document CHEMBL1133492, “Design, synthesis, and biological evaluation of fluoronitrophenyl substituted folate analogues as potential inhibitors of GAR transformylase and AICAR transformylase” (Bioorg Med Chem Lett, 2000)
Calls of active or inactive are those of the source. The rule behind the calls is not given here.

Experiments:
[1] = target: T1, Trifunctional purine biosynthetic protein adenosine-3 (Homo sapiens) (UniProt P22102); experiment: In vitro inhibitory activity against Glycinamide ribonucleotide transformylase (GAR Tfase) after 3 min at 25 uM; […]
T1 sequence (whole entry): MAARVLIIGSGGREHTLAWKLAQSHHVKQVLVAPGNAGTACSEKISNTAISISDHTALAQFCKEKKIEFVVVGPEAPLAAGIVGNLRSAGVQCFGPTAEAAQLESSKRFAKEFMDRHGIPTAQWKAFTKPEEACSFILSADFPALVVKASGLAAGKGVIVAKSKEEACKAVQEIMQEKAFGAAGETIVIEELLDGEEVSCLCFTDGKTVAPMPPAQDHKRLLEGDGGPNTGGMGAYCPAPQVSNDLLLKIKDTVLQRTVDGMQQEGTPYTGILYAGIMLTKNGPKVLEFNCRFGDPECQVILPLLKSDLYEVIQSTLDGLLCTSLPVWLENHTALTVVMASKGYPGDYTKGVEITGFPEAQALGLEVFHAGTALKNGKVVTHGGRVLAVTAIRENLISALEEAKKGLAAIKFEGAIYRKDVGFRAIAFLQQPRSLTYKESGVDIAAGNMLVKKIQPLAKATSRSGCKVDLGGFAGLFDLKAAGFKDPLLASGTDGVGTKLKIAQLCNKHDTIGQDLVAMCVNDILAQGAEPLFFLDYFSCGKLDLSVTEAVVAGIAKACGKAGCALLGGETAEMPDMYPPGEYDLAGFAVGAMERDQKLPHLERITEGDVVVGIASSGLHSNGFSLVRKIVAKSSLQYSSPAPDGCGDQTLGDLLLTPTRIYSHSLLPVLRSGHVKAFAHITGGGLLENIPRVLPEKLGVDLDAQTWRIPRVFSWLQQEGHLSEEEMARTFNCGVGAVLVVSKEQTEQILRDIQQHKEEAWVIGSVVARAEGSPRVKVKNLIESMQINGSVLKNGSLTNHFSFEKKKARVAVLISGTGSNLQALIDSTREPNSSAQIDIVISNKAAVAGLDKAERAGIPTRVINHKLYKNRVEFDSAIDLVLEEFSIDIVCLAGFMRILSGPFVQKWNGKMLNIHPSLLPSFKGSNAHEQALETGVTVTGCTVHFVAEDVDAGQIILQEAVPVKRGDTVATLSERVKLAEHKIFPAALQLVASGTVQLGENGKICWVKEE

[2] = system: CCRF-CEM; experiment: Cytotoxicity in the absence of thymidine and hypoxanthine against CCRF-CEM cell line; assay type: functional, cell-based; conditions: Homo sapiens
In short: (§1)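 CCRF-CEM cells were grown in purine- and pyrimidine-free medium, with thymidine and/or hypoxanthine added or omitted as each line specifies. The cytotoxic potency was reported as an IC50 (µM).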

[3] = target: T2, Bifunctional purine biosynthesis protein ATIC (Homo sapiens, UniProt P31939); experiment: In vitro inhibitory activity against Aminoimidazole carboxamide ribonucleotide transformylase pre-incubated for 12 hr at 250 uM; Not active.
In short: (§2)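 The AICAR Tfase assay solution was pre-incubated with inhibitor (250 µM, or 25 µM where the line states) for 12 h at room temperature. The reaction was then started by adding AICAR, and enzyme inhibition was measured.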
Target sequence in this assay (P31939 whole entry, looked up): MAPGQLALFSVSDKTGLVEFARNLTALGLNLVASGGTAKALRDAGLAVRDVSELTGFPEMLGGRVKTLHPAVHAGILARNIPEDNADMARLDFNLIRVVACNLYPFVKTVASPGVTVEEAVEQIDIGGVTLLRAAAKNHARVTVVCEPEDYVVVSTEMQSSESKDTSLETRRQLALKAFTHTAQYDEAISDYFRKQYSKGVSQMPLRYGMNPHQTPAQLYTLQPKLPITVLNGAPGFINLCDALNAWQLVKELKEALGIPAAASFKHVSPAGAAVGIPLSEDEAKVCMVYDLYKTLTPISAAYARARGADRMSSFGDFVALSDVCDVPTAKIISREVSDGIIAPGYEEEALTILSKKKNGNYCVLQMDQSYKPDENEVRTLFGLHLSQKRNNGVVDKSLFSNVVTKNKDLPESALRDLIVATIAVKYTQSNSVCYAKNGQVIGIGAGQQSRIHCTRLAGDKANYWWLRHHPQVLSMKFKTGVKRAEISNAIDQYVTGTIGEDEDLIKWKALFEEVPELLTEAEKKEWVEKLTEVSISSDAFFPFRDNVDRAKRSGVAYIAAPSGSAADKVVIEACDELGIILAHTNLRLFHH

[4] = target: T1, Trifunctional purine biosynthetic protein adenosine-3 (Homo sapiens); experiment: In vitro inhibitory activity against Glycinamide ribonucleotide transformylase (GAR Tfase+GAR) following 30 min pre-incubation at 250 uM concentration
[5] = system: CCRF-CEM; experiment: Cytotoxicity in the absence of hypoxanthine and presence of thymidine against CCRF-CEM cell line; assay type: functional, cell-based; conditions: Homo sapiens; in short: as §1
[6] = target: T1, Trifunctional purine biosynthetic protein adenosine-3 (Homo sapiens); experiment: In vitro inhibitory activity against Glycinamide ribonucleotide transformylase (GAR Tfase) after 30 min at 25 uM; Not active
[7] = target: T1, Trifunctional purine biosynthetic protein adenosine-3 (Homo sapiens); experiment: In vitro inhibitory activity at 250 uM concentration against Glycinamide ribonucleotide transformylase (GAR Tfase) pre-incubation time (6 hr).
[8] = system: CCRF-CEM; experiment: Cytotoxicity in the presence of thymidine and hypoxanthine against CCRF-CEM cell line; assay type: functional, cell-based; conditions: Homo sapiens; in short: as §1
[9] = target: T1, Trifunctional purine biosynthetic protein adenosine-3 (Homo sapiens); experiment: In vitro activity against Glycinamide ribonucleotide transformylase (GAR Tfase) after 3 min at 25 uM
[10] = system: CCRF-CEM; experiment: Cytotoxicity in the absence of thymidine and presence of hypoxanthine against CCRF-CEM cell line; assay type: functional, cell-based; conditions: Homo sapiens; in short: as §1
[11] = target: T1, Trifunctional purine biosynthetic protein adenosine-3 (Homo sapiens); experiment: In vitro inhibitory activity against Glycinamide ribonucleotide transformylase (GAR Tfase+GAR) pre-incubation of 6 hr at 250 uM concentration
[12] = target: T1, Trifunctional purine biosynthetic protein adenosine-3 (Homo sapiens); experiment: In vitro activity against Glycinamide ribonucleotide transformylase (GAR Tfase) after 30 min at 25 uM
[13] = target: T1, Trifunctional purine biosynthetic protein adenosine-3 (Homo sapiens); experiment: In vitro inhibitory activity against Glycinamide ribonucleotide transformylase (GAR Tfase) following 3 min pre-incubation at 250 uM concentration
[14] = target: T1, Trifunctional purine biosynthetic protein adenosine-3 (Homo sapiens); experiment: In vitro inhibitory activity against Glycinamide ribonucleotide transformylase (GAR Tfase+GAR) following 3 min pre-incubation at 250 uM concentration
[15] = target: T1, Trifunctional purine biosynthetic protein adenosine-3 (Homo sapiens); experiment: In vitro inhibitory activity against Glycinamide ribonucleotide transformylase (GAR Tfase) after 1 hr at 25 uM
[16] = target: T1, Trifunctional purine biosynthetic protein adenosine-3 (Homo sapiens); experiment: In vitro inhibitory activity against Glycinamide ribonucleotide transformylase (GAR Tfase) after 6 hr at 250 uM; Not active
[17] = target: T1, Trifunctional purine biosynthetic protein adenosine-3 (Homo sapiens); experiment: In vitro inhibitory activity against Glycinamide ribonucleotide transformylase (GAR Tfase) after 7 hr at 250 uM
[18] = target: T1, Trifunctional purine biosynthetic protein adenosine-3 (Homo sapiens); experiment: In vitro inhibitory activity against Glycinamide ribonucleotide transformylase (GAR Tfase) after 3 min at 250 uM; Not active
[19] = target: T1, Trifunctional purine biosynthetic protein adenosine-3 (Homo sapiens); experiment: In vitro inhibitory activity against Glycinamide ribonucleotide transformylase (GAR Tfase) after 30 min at 250 uM; Not active
[20] = target: T2, Bifunctional purine biosynthesis protein ATIC; experiment: In vitro inhibitory activity against Aminoimidazole carboxamide ribonucleotide transformylase; in short: as §2
Target sequence in this assay (P31939 whole entry): as the sequence (P31939 whole entry, looked up) above

[21] = target: T2, Bifunctional purine biosynthesis protein ATIC; experiment: In vitro inhibitory activity against Aminoimidazole carboxamide ribonucleotide transformylase pre-incubed for 12 hr at 250 uM; in short: as §2
Target sequence in this assay (P31939 whole entry, looked up): as above

[22] = target: T1, Trifunctional purine biosynthetic protein adenosine-3 (Homo sapiens); experiment: In vitro inhibitory activity against Glycinamide ribonucleotide transformylase (GAR Tfase) after 3 min at 25 uM
[23] = target: T1, Trifunctional purine biosynthetic protein adenosine-3 (Homo sapiens); experiment: (§3) In vitro inhibitory activity against Glycinamide ribonucleotide transformylase (GAR Tfase) after 6 hr at 25 uM
[24] = target: T1, Trifunctional purine biosynthetic protein adenosine-3 (Homo sapiens); experiment: as §3; remark: listed apart in the source
[25] = target: T1, Trifunctional purine biosynthetic protein adenosine-3 (Homo sapiens); experiment: In vitro inhibitory activity against Glycinamide ribonucleotide transformylase (GAR Tfase) after 30 min at 25 uM
[26] = target: T1, Trifunctional purine biosynthetic protein adenosine-3 (Homo sapiens); experiment: In vitro inhibitory activity against Glycinamide ribonucleotide transformylase (GAR Tfase) after 1 hr at 25 uM; […]

Row | SMILES | IC50 [2] | inhibition [3] | inhibition [4] | IC50 [5] | inhibition [7] | IC50 [8] | IC50 [10] | inhibition [11] | inhibition [13] | inhibition [14] | inhibition [21] | other results
1 | COC(=O)c1ccc(CN(CCCc2c(N)nc(N)nc2O)c2cc(F)cc(F)c2[N+](=O)[O-])cc1 | > 100 µM | inactive | 12% | > 100 µM | 0% | > 100 µM | > 100 µM | 6% | 6% | 25% |  | inhibition [1]: inactive; inhibition [6]: inactive; % control activity remaining [9]: 78%; % control activity remaining [12]: 76%; inhibition [15]: 39%; inhibition ([15]; in the assay text read “after 6 hr” for “after 1 hr”): 84%
2 | Nc1nc(N)c(CCCNc2cc(F)ccc2[N+](=O)[O-])c(O)n1 | > 100 µM | inactive |  | > 100 µM |  | > 100 µM | > 100 µM |  | 86% |  |  | inhibition [16]: inactive; inhibition [17]: 64%; inhibition [18]: inactive; inhibition [19]: inactive
3 | Nc1nc(O)c2cc(CN(Cc3ccc(F)c([N+](=O)[O-])c3)c3ccc(C(=O)NC(CCC(=O)O)C(=O)O)cc3)ccc2n1 (configuration not stated) |  |  |  |  |  |  |  |  |  |  |  | Ki [20]: 17 µM
4 | COC(=O)c1ccc(CN(CCCc2c(N)nc(N)nc2O)c2cc(F)c(F)cc2[N+](=O)[O-])cc1 | 59 µM |  | 54% | 55 µM | 0% | 53 µM | 66 µM | 14% | 44% | 68% | 94% | 
5 | Nc1nc2ccc(CN(Cc3ccc([N+](=O)[O-])c(F)c3)c3ccc(C(=O)NC(CCC(=O)O)C(=O)O)cc3)cc2c(=O)[nH]1 (configuration not stated) |  |  |  |  |  |  |  |  |  |  |  | Ki [20]: 52 µM
6 | Nc1nc(N)c(CCCNc2cc(F)c([N+](=O)[O-])cc2[N+](=O)[O-])c(O)n1 | 1 µM |  | 75% | 1.1 µM | 39% | 1.2 µM | 1 µM | 2% | 76% | 100% | 64% | inhibition [22]: 76%; inhibition [1]: inactive; inhibition [6]: inactive; inhibition [23]: 58%; inhibition [24]: 56%; inhibition [25]: 71%
7 | COC(=O)c1ccc(CN(CCc2c(N)nc(N)nc2O)c2cc(F)c([N+](=O)[O-])cc2[N+](=O)[O-])cc1 | 1.3 µM |  | 54% | 1.9 µM | 2% | 1.1 µM | 1.7 µM | 27% | 47% | 66% | 75% | 
8 | COC(=O)c1ccc(CN(CCCc2c(N)nc(N)nc2O)c2ccc([N+](=O)[O-])c(F)c2F)cc1 | 41 µM |  | 78% | 45 µM | 41% | 45 µM | 55 µM | 75% | 61% | 82% | 96% | 
9 | Nc1nc2c(c(=O)[nH]1)C[C@@H](CCc1ccc(C(=O)N[C@@H](CCC(=O)O)C(=O)O)cc1)CN2 [LOMETREXOL] | 0.13 µM |  |  | 0.07 µM |  | > 100 µM | > 100 µM |  |  |  |  | 
10 | COC(=O)c1ccc(CN(CCc2c(N)nc(N)nc2O)c2cc(F)c(F)cc2[N+](=O)[O-])cc1 | 12 µM | inactive | 31% | 13 µM | 2% | 11 µM | 11 µM | 22% | 17% | 35% |  | 
11 | Nc1nc(N)c(CCNc2cc(F)c(F)cc2[N+](=O)[O-])c(O)n1 | 55 µM | inactive |  | 43 µM |  | 58 µM | 37 µM |  |  |  |  | inhibition [18]: inactive; inhibition [19]: inactive; inhibition [26]: inactive
12 | COC(=O)c1ccc(CN(CCc2c(N)nc(N)nc2O)c2cc(F)cc(F)c2[N+](=O)[O-])cc1 | > 100 µM | inactive | 29% | 91 µM | 0% | > 100 µM | > 100 µM | 30% | 16% | 32% |  | 
13 | COC(=O)c1ccc(CN(CCc2c(N)nc(N)nc2O)c2ccc([N+](=O)[O-])c(F)c2F)cc1 | 48 µM |  | 85% | 61 µM | 30% | 67 µM | 36 µM | 67% | 68% | 79% | 73% | 
14 | COC(=O)c1ccc(CN(CCCc2c(N)nc(N)nc2O)c2cc(F)ccc2[N+](=O)[O-])cc1 | 45 µM | inactive | 44% | 43 µM | 0% | 30 µM | 55 µM | 8% | 70% | 75% |  | 
15 | Nc1nc(N)c(CCCNc2cc(F)c(F)cc2[N+](=O)[O-])c(O)n1 | 97 µM |  |  | > 100 µM | 63% | 97 µM | 97 µM |  | 87% |  | 98% | inhibition [16]: inactive; inhibition [18]: inactive; inhibition [19]: inactive
16 | Nc1nc(N)c(CCCNc2cc(F)cc(F)c2[N+](=O)[O-])c(O)n1 | 97 µM | inactive |  | 97 µM | 53% | 94 µM | 97 µM |  | 80% |  |  | inhibition [16]: inactive; inhibition [18]: inactive; inhibition [19]: inactive
17 | COC(=O)c1ccc(CN(CCc2c(N)nc(N)nc2O)c2cc(F)ccc2[N+](=O)[O-])cc1 | 72 µM |  | 62% | 66 µM | 12% | 72 µM | 72 µM | 47% | 78% | 81% | 94% | 
18 | COC(=O)c1ccc(CN(CCCc2c(N)nc(N)nc2O)c2cc(F)c([N+](=O)[O-])cc2[N+](=O)[O-])cc1 | 2.5 µM |  | 22% | 3.9 µM | 0% | 3.5 µM | 4.3 µM | 0% | 46% | 64% | 77% | inhibition [1]: inactive; % control activity remaining [24]: 65%; inhibition [25]: 83%; % control activity remaining [9]: 83%; % control activity remaining [12]: 77%; inhibition [15]: 2%
